Tested on: MS2 coat protein
Experiment: apparent Kd, MS2 coat protein; higher = weaker binding; RNA-MaP array; FMN 200 µM where present
Summary of the method: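 The titrant was SNAP-549-labelled MS2 coat protein, run from 0.7 or 1.5 nM in doubling steps to 3 µM. It was applied to designs transcribed by stalled E. coli RNA polymerase on Illumina sequencing-chip clusters, without ligand first and then with constant ligand, in 100 mM Tris-HCl pH 7.5, 80 mM KCl, 4 mM MgCl2, BSA, DTT, yeast tRNA and Tween-20. The apparent Kd is the median of filtered per-cluster binding-curve fits, with green signal normalised to red-channel RNA signal and control-cluster median Fmax.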

[1] = designed as: ON switch for flavin mononucleotide, no ligand
[2] = ligand present: flavin mononucleotide, designed as: ON switch for flavin mononucleotide
[3] = designed as: OFF switch for flavin mononucleotide, no ligand
[4] = ligand present: flavin mononucleotide, designed as: OFF switch for flavin mononucleotide

Row | Sequence | apparent Kd [1] [nM] | apparent Kd [2] [nM] | apparent Kd [3] [nM] | apparent Kd [4] [nM]
1 | AUUUAUGUCAUAGGAUAUAUAAAUAAAUUUAUAACAUGAGGAUCACCCAUGUACUUUAGUAUGAGGUAGAAGGAUGAUAAGAGU | 35.1 | 26.7 | – | –
2 | AUAAUUUUAUAUAUCUUUUUUAUCAGAAGGCAUAACAUGAGGAUCACCCAUGUAUAUUAUAGUUAUGAGGAUAUGAUUUAGUUA | – | – | 10.2 | 11.4
3 | GUCAGCUCGUGAGGAUAUACAUGAUAGAUCGAUUAAUUAAUUAAUUUAACAUGAGGAUCACCCAUGUAGAAGGUACGAGCUGAU | – | – | 61.6 | 45.2
4 | CUUGUUGUCGAGGAUAUGCACCAGCUCACUGACGCAGAAGGCGACACAUGAGGAUCACCCAUGUCAGUUCGCGU | – | – | 37.4 | 225
5 | UAUUUGUCAGGAUAUGAGUCGUAGAACAAUAGUACUACGUCUCAGAAGGGACAUGAGGAUCACCCAUGUGCCUC | – | – | 25.5 | 217
6 | GGACGUCACAUUAACAUGAGGAUCACCCAUGUCUAUAGACAUGAGGAUAUGGAUCCUAAUUGGAUCCAGAAGGCAUGGACGUCC | 787 | 46.3 | – | –
7 | GGAGCACACCUUAACAUGAGGAUCACCCAUGUCAAAAGACAUGAGGAUAUGGAUCCGAAAAGGAUCCAGAAGGCAUGGUGCUCC | 188 | 11.9 | – | –
8 | GUGCACAUUCGAGGAUAUCGGAGAGAGAUCCUUCGAGAAGGCGAUUCAUGCUGUAUUAUUCUGGACAUGAGGAUCACCCAUGUG | 230 | 101 | – | –
9 | CGAUAAAGCUGAGGAUAUGAGAAUAGAAAGAAAUCAGAAGGCAGACAUGAGGAUCACCCAUGUGAGUUCUCGAGAUUACAUGGU | – | – | 250 | 529
10 | AUAAUACAUGAGGAUCACCCAUGUAAUUUAACUUGUAAGAUCAAGGAUAUCAGCUCGUUUAGAGCUGAGAAGGUGAUCACAUGU | 187 | 292 | – | –
11 | UUCAGCUCGUGAGGAUAUACAUGUGCUGGAAACAGCACUAAAGUUUUCACAUGAGGAUCACCCAUGUAGAAGGCACGAGCUGAG | – | – | 15.6 | 34.5
12 | GGUGCGAUGUAGAAGGCAGAUCUGAUUCAGAUCUGAGGAUAUACAUGAGGAUCACCCAUGUAAAGGCACCGCACGAGAGUGCAA | – | – | 7.12 | 11.3
13 | CAGCGCUGUCGAGAGGAUAUGCGGUGAUGGACAUGAGGAUCACCCAUGUUAGCGGUAGCAUUACGGUAGAAGGCUCUACAGCUGC | 31 | 13.2 | – | –
14 | AAAAUCGAAGGAUAUACAUAUCCUUUAGCGGCAAUGCCGCGACAUGAGGAUCACCCAUGUAGAAGGUCGUAAAA | – | – | 27.6 | 31.5
15 | CCUCCGCAUUAGGAUAUCGUCACGGAAACGUGACGAGAAGGAAUGACAUGAGGAUCACCCAUGUUAACGUGAUG | – | – | 52.2 | 270
16 | AUCUCGUCAGGAUAUUGGAUCUGGAUCGAAAGGUCUAGGUCUAAGAAGGGACAUGAGGAUCACCCAUGUCUGGU | – | – | 22.9 | 69.6
17 | GGGCUCGGAGGAUAUACAAUGGGCCCGGGAAACCGGGCCCUACAUGAGGAUCACCCAUGUAGAAGGUCGGGUCU | – | – | 15.5 | 24.1
18 | UAUGUUGUUGUGAGGAUAUACUUAGUUUGACCGUAGUAGAAGGCACAUGAGGAUCACCCAUGUAGAUGUUUGGU | – | – | 15.8 | 29.5
19 | CCGGAAAUGGAGGAUAUAGGAGUCGAUAGACACCUAGAAGGUCAUACAUGAGGAUCACCCAUGUGUCCUACCGG | – | – | 17.2 | 19.1
20 | UGUCGGAGCAGAGGAUAUUACAUGAGGAUCACCCAUGUAUGAACCAAUAGCUGGAAACAGCAAUGUAAGAAGGCAGCUCCGACA | – | – | 5.11 | 8.82
21 | UAAUAAUAGCAAGGAUAUGGUUAUUAUAAUAUACCAGAAGGUGCACAUGAGGAUCACCCAUGUUUUAUAAUUUGUAAUUUAAAU | – | – | 30.7 | 27.3
22 | AAACAGUACGAGAAGGGCUACAUGAGGAUCACCCAUGUAGACGGUCGUGUGGCAGGAUAUCGAACACACCCAAAACGGUGCGUU | – | – | 5.9 | 7.43
23 | CAGCGGCAAGGAUAUACAUGAGGAUCACCCAUGUGGUCCCGCUAUAGUAACUUAGCUUGUAGAAGGUGCAGCUA | – | – | 36.5 | 218

Source: the EternaBench riboswitch data
